# The list is not random: actives were taken first. Their share in the collection is about 2.3%.
# TRPC4 potent – positive allosteric modulators of TRPC4, primary screen, cell-based, mouse TRPC4beta, HEK293 mu-opioid, Fluo-4 calcium; Short transient receptor potential channel 4 (Mus musculus), Q9QUQ5; DAMGO EC20, Fluo-4 Ca2+ flux; active compounds read high; B-score at 10 µM; 0.42% of 310,000 active;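 active means B-score of calcium response area above 5 SD of library B-scores, with initial fluorescence ratio within 5 SD of library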;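 further: B-score of integrated fluorescence ratio over time as area under calcium response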
# TRPC4 block – inhibitors of mouse TRPC4 channel, primary screen, Fluo4 calcium, HEK293 TRPC4beta/mu-opioid cells; Short transient receptor potential channel 4 (Mus musculus), Q9QUQ5; DAMGO-evoked Fluo4 calcium flux; active compounds read low; B-score at 10 µM; 0.39% of 300,000 active;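 active means B-score over 3 SD under the library average, no early fluorescence shift, positive overall ratio signal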
#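 Assay system: HEK293 cells with stable TRPC4beta plus mu-opioid receptor expression; Probe or stimulus: DAMGO in two steps, submaximal then maximal; Dosing: single-point compound dosing; Measured by: Fluo4 calcium-dye fluorescence, kinetic read; Read-out basis: B score from integrated Fluo4 fluorescence ratio.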
# TRPC6 inh – mouse TRPC6 channel inhibitors, primary screen, cell-based, HEK293, membrane potential dye; ACh-evoked depolarization; active compounds read low; B-score at 10 µM; 1.1% of 310,000 active; AID 2553, 2010;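 active means B-score under library mean minus 3 SD, initial fluorescence not abnormally high, positive integrated signal ratio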;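 further: B-score derived from integrated fluorescence ratio over the kinetic read; more negative B-score means stronger inhibition of depolarization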
# Target sequence (Q61143 whole entry, looked up): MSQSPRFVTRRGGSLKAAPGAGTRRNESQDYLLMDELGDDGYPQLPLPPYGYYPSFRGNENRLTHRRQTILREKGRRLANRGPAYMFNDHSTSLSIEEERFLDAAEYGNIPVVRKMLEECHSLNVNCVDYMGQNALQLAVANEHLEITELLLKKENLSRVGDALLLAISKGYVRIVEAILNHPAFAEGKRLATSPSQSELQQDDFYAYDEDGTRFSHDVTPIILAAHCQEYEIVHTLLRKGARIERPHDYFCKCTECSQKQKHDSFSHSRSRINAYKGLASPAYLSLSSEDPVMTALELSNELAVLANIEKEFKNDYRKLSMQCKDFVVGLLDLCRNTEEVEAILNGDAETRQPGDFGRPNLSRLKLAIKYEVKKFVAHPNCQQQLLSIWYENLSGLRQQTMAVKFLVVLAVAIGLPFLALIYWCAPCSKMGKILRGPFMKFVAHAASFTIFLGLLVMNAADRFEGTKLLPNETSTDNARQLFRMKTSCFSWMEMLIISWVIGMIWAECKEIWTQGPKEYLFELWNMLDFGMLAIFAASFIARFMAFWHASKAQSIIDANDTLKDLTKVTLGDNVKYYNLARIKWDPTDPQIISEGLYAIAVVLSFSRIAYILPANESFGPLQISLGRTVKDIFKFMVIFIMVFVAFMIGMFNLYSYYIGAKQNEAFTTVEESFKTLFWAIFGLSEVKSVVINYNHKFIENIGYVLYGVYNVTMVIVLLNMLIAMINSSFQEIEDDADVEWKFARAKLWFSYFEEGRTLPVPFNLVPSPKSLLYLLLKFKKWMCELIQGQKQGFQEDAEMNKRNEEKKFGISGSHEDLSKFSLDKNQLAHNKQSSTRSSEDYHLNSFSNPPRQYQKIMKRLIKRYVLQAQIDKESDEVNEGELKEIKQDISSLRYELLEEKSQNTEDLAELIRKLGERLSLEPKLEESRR
# TRPC4 act – activators of mouse TRPC4 channel, primary screen, Fluo4 calcium, HEK293 TRPC4beta/mu-opioid cells | Fluo4 calcium fluorescence; active compounds read high | B-score at 10 µM | 0.49% of 310,000 active | AID 2237, 2010;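 active means B-score above 5 SD of library B-scores, and initial fluorescence ratio not above library mean plus 5 SD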;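 further: positive B-score marks a calcium rise read as TRPC4 activation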
#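 Test system: HEK293 cells stably co-expressing mouse TRPC4beta and mu-opioid receptor | Schedule: Fluo4 dye loading 45 min at room temperature, 110 s recording | Measured by: Kinetic Fluo4 calcium fluorescence, 5 s baseline at 1 Hz | Evaluation: B score of integrated ratio | Controls: Buffer (low) and maximal DAMGO (high)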
# TRPC6 activator – mouse TRPC6 channel activators, primary screen, cell-based, HEK293, membrane potential dye; HEK293-TRPC6 membrane potential dye fluorescence; active compounds read high; B-score at 10 µM; 0.13% of 310,000 active;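 active means B-score of the integrated fluorescence ratio above library mean plus 3 SD, and starting fluorescence ratio within library mean plus 5 SD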;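 further: higher score means more depolarization so channel activation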
# TRPC4 sel inh 2 – second selectivity test of TRPC6 inhibitors: effect on mouse TRPC4 | HEK293 TRPC4/MOR, membrane potential dye fluorescence; channel activated by saturating DAMGO dose | 42% of 920 active | shares compounds with TRPC6 inh | inhibition, % at 10 µM;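 active means compounds whose fluorescence signal differed from control wells by over 3 SD, either direction, in both duplicate plates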
# TRPC4 spec – mouse TRPC4 modulation by TRPC6 hits, confirmation, selectivity assay for TRPC6 inhibitor project, cell-based, HEK293 TRPC4/mu-opioid, membrane potential dye; shares compounds with TRPC6 inh; membrane potential fluorescence; activity change, negative = inhibition, % at 10 µM; 61% of 920 active; AID 2777, 2010;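 active means rise or fall in signal beyond 3 SD of buffer-only wells in both replicate plates, either sign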;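 further: integrated kinetic ratio of fluorescence range over baseline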
# HEK293 MPD ctr 2-1 – nonspecific membrane potential effects, parental HEK293, confirmation, counter-screen for TRPC6 inhibitor project, cell-based, second counter screen. shares compounds with TRPC6 inh. parental HEK293 membrane potential dye fluorescence; maximal acetylcholine challenge after compound addition. signal change vs control, % at 10 µM. 31% of 920 active;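 active means membrane potential signal moving either way by over 3 SD of the maximum-effect control, in both duplicate plates, meaning non-specific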
# HEK293 MPD ctr-1 – membrane potential modulation in parental HEK293, confirmation, counter-screen for TRPC6 inhibitor project, cell-based. shares compounds with TRPC6 inh. parental HEK293 membrane potential dye fluorescence. membrane potential signal change, % at 10 µM. 60% of 920 active. AID 2780, 2010;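 active means membrane potential signal shifting up or down by more than 3 SD of buffer-only wells, on both duplicate plates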
# HEK293 MPD ctr-2 – parental HEK293 membrane potential modulation, confirmation, counter-screen for TRPC6 modulator project, cell-based; membrane potential dye fluorescence; membrane potential signal change, % at 10 µM; 51% of 2,400 active; shares compounds with TRPC6 inh;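 active means membrane potential signal moves up or down beyond 5 SD from buffer-only wells, on both duplicate plates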
# HEK293 MPD ctr 2-2 – parental HEK293 nonspecific activity of TRPC6 modulators, second screen; shares compounds with TRPC6 inh; membrane potential dye fluorescence; after compound, maximal acetylcholine stimulation; inhibition, % at 10 µM; 14% of 2,400 active; AID 488926;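 active means membrane potential signal drops by more than 5 SD from the mean control signal, in both duplicate plates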;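 further: plate controls were acetylcholine ECmax control wells for no effect and buffer only wells for full effect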
# TRPC4/MOR mod – TRPC4 modulation by TRPC6 hit compounds, confirmation, selectivity assay for TRPC6 modulator project, cell-based, HEK293 TRPC4/mu-opioid, membrane potential dye, mouse; shares compounds with TRPC6 inh; membrane potential fluorescence; percent change from control (negative = decrease, positive = increase), % at 10 µM; 69% of 2,400 active; AID 488927, 2010;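 active means membrane potential signal moved up or down beyond 5 SD of buffer control wells, in both duplicate plates, actives on both sides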;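 further: plate controls were assay buffer wells for no effect and DAMGO maximal-effect wells for full effect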
# TRPC4/MOR inh 2 – mouse TRPC4 off-target activity of TRPC6 modulators, second screen; shares compounds with TRPC6 inh; HEK293 TRPC4/mu-opioid, membrane potential dye fluorescence; stimulated with maximal-effect DAMGO; inhibition, % at 10 µM; 55% of 2,400 active; AID 488928;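 active means drop in membrane potential signal beyond 5 SD of the control wells in both duplicate plates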;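 further: TRPC4 counter screen for TRPC6 hits run under conditions tuned for TRPC6 not TRPC4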
# TRPC6 inh conf – mouse TRPC6 channel inhibitors, confirmation, HEK293 cells, membrane potential dye, duplicate; shares compounds with TRPC6 inh; ACh-evoked depolarization; inhibition, % at 10 µM; 43% of 3,300 active; AID 488960, 2010;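 active means fluorescence ratio falls more than 5 SD below the full-stimulation control mean, in both duplicate runs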;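 further: integrated fluorescence ratio of peak minus minimum over baseline after agonist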
# TRPC6 act conf – mouse TRPC6 channel activators, confirmation, HEK293 cells, membrane potential dye, duplicate; shares compounds with TRPC6 inh; HEK293-TRPC6 membrane potential dye fluorescence, FDSS; activation, % at 10 µM; 11% of 2,800 active;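 active means ratio signal rise beyond 5 SD above unstimulated control wells' mean, seen in both duplicate runs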;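 further: plate controls were buffer EC0 wells for no effect and acetylcholine ECmax response for full effect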
# * = called active by the depositor; i = inactive; / = no result shown.
SMILES,TRPC4 potent,TRPC4 block,TRPC6 inh,TRPC4 act,TRPC6 activator,HEK293 MPD ctr-2,HEK293 MPD ctr 2-2,TRPC4/MOR mod,TRPC4/MOR inh 2,TRPC6 inh conf,TRPC6 act conf,others
CCOC(=O)c1cnc2c(C)cccc2c1NCc1ccco1,i,i,i,i,i,/,/,/,/,/,/,
COc1ccccc1NC(=O)Nc1cccnc1,i,i,i,i,i,/,/,/,/,/,/,
CCOc1cc(CN2CCCCC2)ccc1OC,i,i,i,i,i,/,/,/,/,/,/,
CCOC(=O)c1cnc2c(C(=O)OC)cccc2c1NCc1cccnc1,i,i,-6.16*,i,i,i,i,14.5%*,i,i,i,
COc1cccc(C(=O)Nc2cccc3c2ccc2cccn23)c1,i,i,i,i,i,/,/,/,/,/,/,
CNCC(O)COc1cccc(OC)c1 (stereo not given),i,i,i,i,i,/,/,/,/,/,/,
COc1ccccc1N1CCN(C(=O)c2cc(-c3ccccc3O)on2)CC1,i,i,-5.92*,i,i,i,i,i,i,i,i,
CCCCc1nc(N2CCN(C(=O)c3ccco3)CC2)c(C#N)c2c1CCCC2,i,i,i,i,i,/,/,/,/,/,/,
O=C(Nc1ccccc1)Oc1ccc[nH]c1=O,i,i,i,i,i,/,/,/,/,/,/,
COC(=O)c1cccc(NC(=O)CC2NCCNC2=O)c1 (stereo not given),i,i,i,i,i,/,/,/,/,/,/,
Cc1ccc(C)c2nc3sc(C(=O)N4CCOCC4)c(N)c3cc12,i,i,-8.65*,74*,32.7*,898.5%*,i,128.5%*,i,i,78.5%*,
NCCCn1c(C(=O)c2ccc(Cl)cc2)c2ccc(C(F)(F)F)cc2[n+]1[O-],i,i,-9.34*,i,i,/,/,/,/,67.3%*,i,TRPC4 sel inh 2=55.5%*;TRPC4 spec=-11.3%*;HEK293 MPD ctr 2-1=i;HEK293 MPD ctr-1=-179.5%*
CCc1nc2ccccc2c(C(=O)Nc2ccc(C)cc2)c1C,i,i,i,i,i,/,/,/,/,/,/,
CCc1ccc(NC(=O)c2ccc(NC3=NC4CS(=O)(=O)CC4S3)cc2)cc1 (stereo not given),i,i,i,i,i,/,/,/,/,/,/,
CCOC(=O)c1cnc2c(ccc3ccccc32)c1NCCO,i,i,i,i,i,/,/,/,/,/,/,
COc1ccccc1C(=O)NC(=O)COC(=O)CNC(=O)c1ccc(Cl)cc1Cl,i,i,i,i,i,/,/,/,/,/,/,
CN(C)CCCNc1c2c(nc3cc(-c4cccc(F)c4)nn13)CCC2,i,i,-7.27*,123*,i,i,126.5%*,-20.5%*,51.5%*,78.5%*,i,
COc1ccc(-c2cccc(NS(=O)(=O)c3cc([N+](=O)[O-])c(C)c([N+](=O)[O-])c3)c2)nn1,i,i,i,i,i,/,/,/,/,/,/,
Cc1ccc(C)c(OCCC(=O)OCC(=O)Nc2cccc(S(=O)(=O)N3CCCC3)c2)c1,i,i,i,i,i,/,/,/,/,/,/,
CCOc1cc(C(=O)O/N=C(\N)c2ccccn2)cc(OCC)c1OCC,i,i,i,i,i,/,/,/,/,/,/,
O=c1c2ccccc2[nH]c(=S)n1CCCN1CCC(Cc2ccccc2)CC1,i,i,-5.91*,i,i,i,i,-10.5%*,79.5%*,56.5%*,i,
Cc1cc(N2CCOCC2)c2c(N)cc(C)c(C)c2n1,i,i,-10.7*,i,i,-357.0%*,87.0%*,-54.5%*,54.0%*,58.5%*,i,
CC(=O)c1ccc(OCCCC(=O)N2CCN(S(=O)(=O)c3ccc(C(C)C)cc3)CC2)cc1,i,i,-9.25*,i,i,/,/,/,/,i,/,TRPC4 sel inh 2=i;TRPC4 spec=-0.4%*;HEK293 MPD ctr 2-1=i;HEK293 MPD ctr-1=1.7%*
CCOC(=O)c1c(C)n(C)c2ccc(O)c(CN(C)C)c12,i,i,-8.65*,i,i,-242.0%*,i,-41.0%*,59.0%*,61.5%*,i,

# Bioassay records deposited in PubChem BioAssay by Johns Hopkins Ion Channel Center.
